Several values for one entry are separate records, joined by “and”; a condition that tells them apart may be missing. Identical values can stand only once.
Tested on: Fibroblast
Experiment: Multiplex assay against human fibroblast
Type: toxicity, cell-based
Summary of the method: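 Tubulin, mitochondrial-mass and membrane-permeability phenotypes are per cents of healthy-nucleus cells. Cells were gated by CellPathfinder machine learning into Hoechst high-intensity objects or normal cells, normal cells into healthy, pyknosed or fragmented nuclei, and pyknosed cells into mitotic or apoptotic. Before that, live cells stained at seeding with Hoechst33342, BioTracker Green Microtubule Cytoskeleton Dye, MitoTracker Red and Annexin V Alexa Fluor 680 were imaged on a CQ1 microscope at 37°C and 5% CO2 after compound addition.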

[1] = 12 h, 1 µM, compound concentration 1 uM, replicate 1
[2] = 12 h, 1 µM, compound concentration 1 uM, replicate 2
[3] = 12 h, 10 µM, compound concentration 10 uM, replicate 1
[4] = 12 h, 10 µM, compound concentration 10 uM, replicate 2
[5] = 24 h, 1 µM, compound concentration 1 uM, replicate 1
[6] = 24 h, 1 µM, compound concentration 1 uM, replicate 2
[7] = 24 h, 10 µM, compound concentration 10 uM, replicate 1
[8] = 24 h, 10 µM, compound concentration 10 uM, replicate 2
[9] = 48 h, 10 µM, compound concentration 10 uM, replicate 1
[10] = 48 h, 10 µM, compound concentration 10 uM, replicate 2

SMILES: COCC(=O)NC/C=C/c1ccc2ncnc(Nc3ccc(Oc4ccc(C)nc4)c(C)c3)c2c1 [CP-724714]
- Population Apoptotic (%) [1]: 52% and 82%
- Population Fragmented Nuclei (%) [1]: 30% and 25%
- Population Healthy Nuclei (%) [1]: 51% and 59%
- Population Hoechst High Intensity Objects (%) [1]: 14% and 12%
- Population Membrane Permeable-Phenotype (%) [1]: 29% and 10%
- Population Mitotic Cells (%) [1]: 47% and 17%
- Population Normal (%) [1]: 85% and 87%
- Population Pyknosed Nuclei (%) [1]: 18%
- Total Cell Count [1]: 245 and 254
- Population Fragmented Nuclei (%) [2]: 50% and 54%
- Population Healthy Nuclei (%) [2]: 33% and 20%
- Population Hoechst High Intensity Objects (%) [2]: 27% and 42%
- Population Membrane Permeable-Phenotype (%) [2]: 22% and 11%
- Population Normal (%) [2]: 72% and 57%
- Population Pyknosed Nuclei (%) [2]: 15% and 25%
- Population Tubulin-Different-Phenotype (%) [2]: 22% and 44%
- Total Cell Count [2]: 73 and 76
- Population Apoptotic (%) [3]: 51%
- Population Fragmented Nuclei (%) [3]: 33%
- Population Healthy Nuclei (%) [3]: 37%
- Population Hoechst High Intensity Objects (%) [3]: 14%
- Population Membrane Permeable-Phenotype (%) [3]: 14%
- Population Mitochondria Different-Phenotype (%) [3]: 50%
- Population Mitotic Cells (%) [3]: 48%
- Population Normal (%) [3]: 85%
- Population Pyknosed Nuclei (%) [3]: 29%
- Population Tubulin-Different-Phenotype (%) [3]: 87%
- Total Cell Count [3]: 148
- Population Apoptotic (%) [4]: 80%
- Population Fragmented Nuclei (%) [4]: 18%
- Population Healthy Nuclei (%) [4]: 63%
- Population Hoechst High Intensity Objects (%) [4]: 11%
- Population Membrane Permeable-Phenotype (%) [4]: 37%
- Population Mitochondria Different-Phenotype (%) [4]: 94%
- Population Mitotic Cells (%) [4]: 20%
- Population Normal (%) [4]: 88%
- Population Pyknosed Nuclei (%) [4]: 18%
- Population Tubulin-Different-Phenotype (%) [4]: 100%
- Total Cell Count [4]: 62
- Population Apoptotic (%) [5]: 58% and 59%
- Population Fragmented Nuclei (%) [5]: 30% and 19%
- Population Healthy Nuclei (%) [5]: 51% and 62%
- Population Hoechst High Intensity Objects (%) [5]: 14% and 11%
- Population Mitotic Cells (%) [5]: 41% and 40%
- Population Normal (%) [5]: 85% and 88%
- Population Pyknosed Nuclei (%) [5]: 17% and 18%
- Total Cell Count [5]: 243 and 259
- Population Apoptotic (%) [6]: 37% and 77%
- Population Fragmented Nuclei (%) [6]: 55% and 57%
- Population Healthy Nuclei (%) [6]: 31% and 21%
- Population Hoechst High Intensity Objects (%) [6]: 24% and 51%
- Population Membrane Permeable-Phenotype (%) [6]: 16% and 11%
- Population Mitochondria Different-Phenotype (%) [6]: 22% and 33%
- Population Mitotic Cells (%) [6]: 62% and 22%
- Population Normal (%) [6]: 75% and 48%
- Population Pyknosed Nuclei (%) [6]: 13% and 21%
- Total Cell Count [6]: 77 and 86
- Population Apoptotic (%) [7]: 57%
- Population Fragmented Nuclei (%) [7]: 34%
- Population Healthy Nuclei (%) [7]: 34%
- Population Hoechst High Intensity Objects (%) [7]: 14%
- Population Membrane Permeable-Phenotype (%) [7]: 16%
- Population Mitochondria Different-Phenotype (%) [7]: 69%
- Population Mitotic Cells (%) [7]: 42%
- Population Normal (%) [7]: 85%
- Population Pyknosed Nuclei (%) [7]: 30%
- Population Tubulin-Different-Phenotype (%) [7]: 95%
- Total Cell Count [7]: 144
- Population Apoptotic (%) [8]: 60%
- Population Fragmented Nuclei (%) [8]: 16%
- Population Healthy Nuclei (%) [8]: 54%
- Population Hoechst High Intensity Objects (%) [8]: 11%
- Population Membrane Permeable-Phenotype (%) [8]: 51%
- Population Mitochondria Different-Phenotype (%) [8]: 96%
- Population Mitotic Cells (%) [8]: 40%
- Population Normal (%) [8]: 88%
- Population Pyknosed Nuclei (%) [8]: 28%
- Population Tubulin-Different-Phenotype (%) [8]: 100%
- Total Cell Count [8]: 60
- Population Apoptotic (%) [9]: 77%
- Population Fragmented Nuclei (%) [9]: 35%
- Population Healthy Nuclei (%) [9]: 44%
- Population Hoechst High Intensity Objects (%) [9]: 14%
- Population Membrane Permeable-Phenotype (%) [9]: 10%
- Population Mitochondria Different-Phenotype (%) [9]: 41%
- Population Mitotic Cells (%) [9]: 22%
- Population Normal (%) [9]: 85%
- Population Pyknosed Nuclei (%) [9]: 20%
- Population Tubulin-Different-Phenotype (%) [9]: 86%
- Total Cell Count [9]: 154
- Population Apoptotic (%) [10]: 40%
- Population Fragmented Nuclei (%) [10]: 34%
- Population Healthy Nuclei (%) [10]: 61%
- Population Hoechst High Intensity Objects (%) [10]: 8%
- Population Membrane Permeable-Phenotype (%) [10]: 14%
- Population Mitochondria Different-Phenotype (%) [10]: 34%
- Population Mitotic Cells (%) [10]: 60%
- Population Normal (%) [10]: 91%
- Population Pyknosed Nuclei (%) [10]: 3%
- Population Tubulin-Different-Phenotype (%) [10]: 94%
- Total Cell Count [10]: 163

Reference: ChEMBL document CHEMBL4689842, “EUbOPEN Chemogenomics Library wave 1” (2021)
